Compound activity from PubChem.
T cruzi inh – inhibitors of intracellular T. cruzi growth, primary screen, luminescence, NIH3T3 host cells | T. cruzi beta-gal in NIH3T3, 90 h | inhibition, % (no concentration beside the values) | 300,000 compounds, 1.4% hits | AID 1885, 2009;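 active = mean inhibition across valid replicates above about 55%, limit read from the data; inconclusive = mean below that limit but half or more replicates reach it; inactive = mean below it, under half of replicates reach it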;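 also: signal also drops with host cell toxicity which is not excluded here; 0% = plate median of DMSO wells and 100% = zero luminescence signal; higher percent means less beta-gal luminescence so fewer parasites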
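compound dosing = single 50 nL compound addition per well in DMSO | material = NIH/3T3 host cells with β-galactosidase reporter T. cruzi | input = 5,000 host fibroblasts per well | timing = ≥90 h infection period, 3 h prior cell attachment | read-out basis = percent inhibition of parasite-derived β-gal signal | detection = GalScreen β-gal luminescence, detergent lysis, 60 min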
Beta cell apopt – inhibitors of cytokine-induced beta cell apoptosis, primary screen, luminescence; AID 435005, 2010; 300,000 compounds, 0.8% hits; INS-1E cytokine-induced death, ATP luminescence, 48 h; percent of positive-control rescue, neutral wells zero; protection from apoptosis, % (concentration not given with the values);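 active = Every replicate reaches about 75%, or at least half do and their mean reaches it too, limit read from the data; inconclusive = At least half of replicates reach the limit but their mean does not; inactive = Under half of replicates reach the limit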;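 also: 0% = cytokine-treated negative control wells and 100% = positive control rescue; higher means more ATP so stronger rescue from cytokine killing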
UPR CHOP act – activators of apoptotic CHOP UPR arm, primary screen, cell-based, CHO-CHOP luciferase reporter, luminescence, uHTS; AID 449763, 2010; activation, % at 10 µM; 330,000 compounds, 0.34% hits; UPR activation; percent of tunicamycin response over DMSO baseline;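 active = at 10 µM dose, activation of 40% or more, normalized to positive control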;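 also: 100% = tunicamycin at 10 µg/mL and 0% = DMSO alone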
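System: CHO-CHOP luciferase reporter cell line; amount: 500 cells/well; buffer or medium: F12 medium containing 10% fetal bovine serum; incubation: 6 h compound exposure at 37 °C after overnight seeding; measured by: luciferase luminescence after 10 min with Steady-Glo reagent; evaluation: % reporter activation, DMSO baseline versus tunicamycin full activation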
CSC inhib – cancer stem cell viability inhibitors, primary screen, luminescence; inhibition, % at 7.5 µM; 300,000 compounds, 1.1% hits; cancer stem cell-like cells viability; in the data active = inhibition above about 75%; inconclusive = no clear call, values can overlap the other calls; tested in HMLE shEcad cells
XBP1 UPR activ – activators of adaptive XBP1 UPR arm, primary screen, cell-based, CHO-XBP1 luciferase reporter, luminescence, uHTS; IRE1-XBP1 UPR activation; percent of tunicamycin response, DMSO as zero; activation, % at 20 µM; 330,000 compounds, 0.33% hits; AID 463104, 2010;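 active = versus positive control, 20 µM dose yields 30% or more activation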;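 also: 100% = tunicamycin at 10 µg/mL and 0% = DMSO only wells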
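Material: CHO cell line with stable XBP1 luciferase reporter; buffer or medium: F12 medium containing 10% fetal bovine serum; compound: single point, 20 µM final compound, 1% DMSO; incubation: 6 h treatment, 37 °C; measured by: glow luminescence from Steady-Glo reagent; evaluation: activation, % of tunicamycin; control set: tunicamycin high, DMSO low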
Mdm2 MdmX PPI – inhibitors of human Mdm2-MdmX association, primary screen, cell-based, luminescence, split luciferase, SaOS-2, uHTS. inhibition, % at 8 µM. SaOS-2 split-luciferase Mdm2/MdmX complementation. AID 485346, 2010. 330,000 compounds, 3% hits. Protein Mdm4 (Homo sapiens) + E3 ubiquitin-protein ligase Mdm2 (Homo sapiens), …;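 active = inhibition of at least 50% at 8 µM in the primary screen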
Target sequence (O15151 whole entry, looked up): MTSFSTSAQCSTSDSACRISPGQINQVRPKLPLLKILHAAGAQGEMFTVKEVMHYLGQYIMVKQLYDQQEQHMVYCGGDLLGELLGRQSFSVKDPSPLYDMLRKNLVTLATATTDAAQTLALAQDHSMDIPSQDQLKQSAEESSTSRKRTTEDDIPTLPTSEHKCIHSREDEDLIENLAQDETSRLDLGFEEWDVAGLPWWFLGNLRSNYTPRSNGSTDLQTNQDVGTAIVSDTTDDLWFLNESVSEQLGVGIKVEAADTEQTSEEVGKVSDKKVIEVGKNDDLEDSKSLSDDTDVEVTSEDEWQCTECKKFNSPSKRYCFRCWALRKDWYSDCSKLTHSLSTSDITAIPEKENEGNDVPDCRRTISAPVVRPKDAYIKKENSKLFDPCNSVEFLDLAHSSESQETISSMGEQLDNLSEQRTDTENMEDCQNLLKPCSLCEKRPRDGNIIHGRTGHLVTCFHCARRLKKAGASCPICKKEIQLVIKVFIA
Target sequence (Q00987 whole entry, looked up): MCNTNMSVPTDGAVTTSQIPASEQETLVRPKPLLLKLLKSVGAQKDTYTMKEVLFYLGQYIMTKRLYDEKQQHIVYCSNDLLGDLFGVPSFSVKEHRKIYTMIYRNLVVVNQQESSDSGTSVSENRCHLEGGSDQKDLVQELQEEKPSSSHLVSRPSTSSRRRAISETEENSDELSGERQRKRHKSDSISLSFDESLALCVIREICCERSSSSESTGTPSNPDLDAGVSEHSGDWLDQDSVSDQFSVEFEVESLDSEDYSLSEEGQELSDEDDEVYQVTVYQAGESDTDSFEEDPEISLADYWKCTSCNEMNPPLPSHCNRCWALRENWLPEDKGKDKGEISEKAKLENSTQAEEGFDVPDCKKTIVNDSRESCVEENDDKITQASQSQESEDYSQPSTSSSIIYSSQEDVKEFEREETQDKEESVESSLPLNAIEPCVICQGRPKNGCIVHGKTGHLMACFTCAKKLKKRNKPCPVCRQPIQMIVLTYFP
Active calls of the source: *; ? = inconclusive; . = no result shown. A selection: hits, their analogues and other compounds. The true share with any hit is near 5%.

SMILES	T cruzi inh	Beta cell apopt	UPR CHOP act	CSC inhib	XBP1 UPR activ	Mdm2 MdmX PPI
O=C(COc1ccc(Cl)cc1Cl)N/N=C/c1ccc[nH]1	-13	-8	7	79*	-2	-3
Cc1ccccc1NC(=O)c1[nH]cnc1C(=O)NN	-10	-3	1	-8	-6	-23
O=C(Nc1cccc2c1CCCC2)c1ccccc1Br	1	.	0	9	-1	-6
Cc1c(C(=O)NCCSCc2cccc(C(F)(F)F)c2)cnn1-c1ccc(F)cc1	14	4	-1	4	-1	11
CC(OC(=O)c1ccncc1)C(=O)Nc1ccc([N+](=O)[O-])cc1Cl (centres undefined)	-7	-4	0	2	3	2
CCN1C(=O)c2ccccc2S(=O)(=O)c2ccc(C(=O)NCCOC)cc21	-18	-7	0	-2	4	8
Cc1c(NC(=O)c2cc(-c3ccccc3)nc3ccccc23)c(=O)n(-c2ccccc2)n1C	.	3	0	-1	-4	20
COc1ccc(CCNC(=O)CSc2nc(C)nc3sccc23)cc1OC	-1	-3	0	-10	-4	21
CCN(CC)c1ccc(NC2=C(Cl)C(=O)c3ccccc3C2=O)cc1	.	1	.	106*	.	.
O=C(C1=C[C@@H](c2ccc(C(F)(F)F)cc2)C[C@@H](OCCCCO)O1)N1CCN(Cc2ccccc2)CC1	18	116*	3	-7	2	8
COc1ccc(-c2ccc([C@H]3[C@H]4C=CC[C@@H](C)[C@@H]4C(=O)N3Cc3ccccc3)c(F)c2)cc1	39	69	0	66	0	30
CCn1c(=O)n(CC)c2cc(NS(=O)(=O)c3ccccc3)ccc21	-1	-3	1	-2	-4	28
Cc1cnc(C(=O)Nc2ccc(OC(F)(F)F)cc2)cn1	-17	10	3	34	-3	15
COc1ccc(NS(=O)(=O)c2cccc(C(=O)NC3CCN(Cc4ccccc4)CC3)c2)cc1	63*	14	-1	16	-2	33
COc1ccc(C)cc1NC(=O)C(CCS(C)(=O)=O)NC(C)=O (centres undefined)	-11	7	0	-13	2	16
Cc1cc2nn(-c3cccc4ccccc34)nc2cc1N	-3	19	3	-6	5	-49
Cc1ccc(N2CCN(c3ccc(C)cc3)C2c2cccnc2)cc1	59*	-5	1	1	-3	7
Cc1cc(C)nc(NC(=O)/C=C/c2ccc3c(c2)OCO3)c1	0	10	19	85*	1	-60
CN(C)C(=O)CSc1nc2ccc(C(=O)c3ccccc3)cc2[nH]1	2	0	1	-2	2	0
O=C(Nc1nc2cc3c(cc2s1)OCCO3)c1ccc([N+](=O)[O-])o1	59*	-10	2	-13	-3	-22
Cc1cc(Br)ccc1NC(=O)CN1C(=O)C2C3CC(c4ccccc4)C(C3)C2C1=O (centres undefined)	56*	10	2	22	2	5
Cc1c(C(=O)Nc2nc3ccccc3[nH]2)oc2c(Cl)cccc12	70*	38	6	10	18	32
CCN1CCN(c2ccc(S(=O)(=O)N3CCCCC3)cc2NC(=O)c2cccc(C)c2[N+](=O)[O-])CC1	41	.	2	-8	2	15
Fc1ccc(N/N=C/c2ccc(N3CCOCC3)cc2)c(F)c1	65*	1	3	26	5	-121
c1ccc2sc(N3CCOCC3)nc2c1	-11	-1	1	-3	-1	-19
SMILES	T cruzi inh	Beta cell apopt	UPR CHOP act	CSC inhib	XBP1 UPR activ	Mdm2 MdmX PPI
Cn1cc(/C=C2\SC(=S)N(NC(=O)c3ccccc3)C2=O)c2ccccc21	20	5	.	7	.	.
CC(Oc1ccccc1)C(=O)NNC(=O)c1ccccn1 (centres undefined)	3	-4	0	13	-2	34
COc1ccc(-c2c[n+]3c(n2-c2ccccc2)CCCCC3)cc1	?	115*	0	27	1	11
O=C(Nc1ccc(OC(=O)c2cccnc2)cc1)c1cccnc1	-19	-5	-4	-7	2	6
COc1cccc(S(=O)(=O)NCc2ccc(C(=O)Nc3cccc(Cl)c3)cc2)c1	.	10	1	99*	-4	35
N#CC1=C(N)c2ccccc2CC12CCCCC2	18	-2	-1	-13	-2	12
Cc1cccn2c(=O)c3cc(C(=O)NC(C)c4ccccc4)c(=N)n(CCCn4ccnc4)c3nc12 (centres undefined)	-5	7	-1	-1	-4	27
CN(C)CCCNS(=O)(=O)c1ccc(NC2CCCCCC2)c([N+](=O)[O-])c1	46	85*	3	0	6	46
COc1ccc(OC)c(Nc2nc(N(C)c3ccccc3)nc(N)c2[N+](=O)[O-])c1	69*	20	-1	43	10	30
Cc1cc(C)c(S(=O)(=O)c2ccccc2C)c(Cl)n1	55*	-8	1	-6	-1	13
CCn1ccnc1CN(C)Cc1cn(-c2cccc(C)c2)nc1-c1cccc(F)c1	55*	20	3	63	-2	29
COc1cc(-c2ccc3c(=O)c4ccccc4n(C)c3c2)cc(OC)c1OC	11	12	3	93*	11	36
O=C1C=CC(=O)N1c1ccc(OC(F)F)cc1	.	28	.	103*	.	.
COc1cc(CNCc2c[nH]c3ccccc23)cc(OC)c1	78*	20	0	.	-1	18
O=C(Cc1cccs1)NCCc1ccc(Cl)cc1	-6	-4	4	-9	-1	-14
CCCn1c(SCC#N)nc2c(c1=O)C1(CCCC1)Cc1ccccc1-2	23	9	0	127*	-2	-19
CCN(CC)CCCNC(=O)c1cc2nc3c(c(C(F)(F)F)n2n1)CCc1ccccc1-3	14	.	1	9	1	17
O=Nc1c(O)c2ccccc2c2ccccc12	-8	109*	.	122*	.	.
O=C1C=C(Nc2ccc(O)cc2)C(=O)c2ccccc21	-9	100*	7	105*	4	-25
